# Reference: ChEMBL document CHEMBL5058577, “EUbOPEN Chemogenomics Library 2 (Multiplex)” (2022)
# Test system: Fibroblast
# Experiment: Multiplex assay against human fibroblast
# Type: toxicity, cell-based
# Summary of the method: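 Live cells were stained at seeding with Hoechst33342, BioTracker Green Microtubule Cytoskeleton Dye, MitoTracker Red and Annexin V Alexa Fluor 680. Following compound addition, they were imaged on a CQ1 microscope at 37°C and 5% CO2 and gated by CellPathfinder machine learning into Hoechst high-intensity objects or normal cells, with normal cells split into healthy, pyknosed or fragmented nuclei and pyknosed cells into mitotic or apoptotic. Tubulin, mitochondrial-mass and membrane-permeability phenotypes are per cents of healthy-nucleus cells.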
# [1] = 12 h, 1 µM, compound concentration 1 uM, replicate 1
# [2] = 12 h, 1 µM, compound concentration 1 uM, replicate 2
# [3] = 12 h, 10 µM, compound concentration 10 uM, replicate 1
# [4] = 12 h, 10 µM, compound concentration 10 uM, replicate 2
# [5] = 24 h, 1 µM, compound concentration 1 uM, replicate 1
# [6] = 24 h, 1 µM, compound concentration 1 uM, replicate 2
# [7] = 24 h, 10 µM, compound concentration 10 uM, replicate 1
# [8] = 24 h, 10 µM, compound concentration 10 uM, replicate 2
# [9] = 48 h, 1 µM, compound concentration 1 uM, replicate 1
# [10] = 48 h, 1 µM, compound concentration 1 uM, replicate 2
# [11] = 48 h, 10 µM, compound concentration 10 uM, replicate 1
# [12] = 48 h, 10 µM, compound concentration 10 uM, replicate 2
smiles,measurement,setting,value
N#Cc1cc(F)cc(-c2nc(-c3ccc(F)cn3)no2)c1,Population Apoptotic (%),[1],28%
same,Population Fragmented Nuclei (%),[1],21%
same,Population Healthy Nuclei (%),[1],63%
same,Population Hoechst High Intensity Objects (%),[1],0%
same,Population Membrane Permeable-Phenotype (%),[1],2%
same,Population Mitochondria Different-Phenotype (%),[1],5%
same,Population Mitotic Cells (%),[1],71%
same,Population Normal (%),[1],100%
same,Population Pyknosed Nuclei (%),[1],15%
same,Population Tubulin-Different-Phenotype (%),[1],22%
same,Total Cell Count,[1],136
same,Population Apoptotic (%),[2],38%
same,Population Fragmented Nuclei (%),[2],32%
same,Population Healthy Nuclei (%),[2],37%
same,Population Hoechst High Intensity Objects (%),[2],6%
same,Population Membrane Permeable-Phenotype (%),[2],15%
same,Population Mitochondria Different-Phenotype (%),[2],6%
same,Population Mitotic Cells (%),[2],61%
same,Population Normal (%),[2],93%
same,Population Pyknosed Nuclei (%),[2],29%
same,Population Tubulin-Different-Phenotype (%),[2],48%
same,Total Cell Count,[2],93
same,Population Apoptotic (%),[3],48%
same,Population Fragmented Nuclei (%),[3],15%
same,Population Healthy Nuclei (%),[3],67%
same,Population Hoechst High Intensity Objects (%),[3],1%
same,Population Membrane Permeable-Phenotype (%),[3],2%
same,Population Mitochondria Different-Phenotype (%),[3],5%
same,Population Mitotic Cells (%),[3],51%
same,Population Normal (%),[3],98%
same,Population Pyknosed Nuclei (%),[3],17%
same,Population Tubulin-Different-Phenotype (%),[3],23%
same,Total Cell Count,[3],179
same,Population Apoptotic (%),[4],28%
same,Population Fragmented Nuclei (%),[4],42%
same,Population Healthy Nuclei (%),[4],32%
same,Population Hoechst High Intensity Objects (%),[4],8%
same,Population Membrane Permeable-Phenotype (%),[4],9%
same,Population Mitochondria Different-Phenotype (%),[4],12%
same,Population Mitotic Cells (%),[4],72%
same,Population Normal (%),[4],91%
same,Population Pyknosed Nuclei (%),[4],24%
same,Population Tubulin-Different-Phenotype (%),[4],36%
same,Total Cell Count,[4],110
same,Population Apoptotic (%),[5],40%
same,Population Fragmented Nuclei (%),[5],19%
same,Population Healthy Nuclei (%),[5],68%
same,Population Hoechst High Intensity Objects (%),[5],2%
same,Population Membrane Permeable-Phenotype (%),[5],1%
same,Population Mitochondria Different-Phenotype (%),[5],3%
same,Population Mitotic Cells (%),[5],60%
same,Population Normal (%),[5],97%
same,Population Pyknosed Nuclei (%),[5],11%
same,Population Tubulin-Different-Phenotype (%),[5],18%
same,Total Cell Count,[5],131
same,Population Apoptotic (%),[6],27%
same,Population Fragmented Nuclei (%),[6],39%
same,Population Healthy Nuclei (%),[6],38%
same,Population Hoechst High Intensity Objects (%),[6],7%
same,Population Membrane Permeable-Phenotype (%),[6],12%
same,Population Mitotic Cells (%),[6],72%
same,Population Normal (%),[6],92%
same,Population Pyknosed Nuclei (%),[6],22%
same,Population Tubulin-Different-Phenotype (%),[6],58%
same,Total Cell Count,[6],88
same,Population Apoptotic (%),[7],70%
same,Population Fragmented Nuclei (%),[7],12%
same,Population Healthy Nuclei (%),[7],70%
same,Population Hoechst High Intensity Objects (%),[7],4%
same,Population Membrane Permeable-Phenotype (%),[7],0%
same,Population Mitochondria Different-Phenotype (%),[7],6%
same,Population Mitotic Cells (%),[7],29%
same,Population Normal (%),[7],95%
same,Population Pyknosed Nuclei (%),[7],16%
same,Population Tubulin-Different-Phenotype (%),[7],22%
same,Total Cell Count,[7],170
same,Population Apoptotic (%),[8],35%
same,Population Fragmented Nuclei (%),[8],47%
same,Population Healthy Nuclei (%),[8],33%
same,Population Hoechst High Intensity Objects (%),[8],11%
same,Population Membrane Permeable-Phenotype (%),[8],5%
same,Population Mitochondria Different-Phenotype (%),[8],11%
same,Population Mitotic Cells (%),[8],65%
same,Population Normal (%),[8],88%
same,Population Pyknosed Nuclei (%),[8],18%
same,Population Tubulin-Different-Phenotype (%),[8],41%
same,Total Cell Count,[8],120
same,Population Apoptotic (%),[9],61%
same,Population Fragmented Nuclei (%),[9],21%
same,Population Healthy Nuclei (%),[9],68%
same,Population Hoechst High Intensity Objects (%),[9],1%
same,Population Membrane Permeable-Phenotype (%),[9],0%
same,Population Mitochondria Different-Phenotype (%),[9],3%
same,Population Mitotic Cells (%),[9],38%
same,Population Normal (%),[9],98%
same,Population Pyknosed Nuclei (%),[9],9%
same,Population Tubulin-Different-Phenotype (%),[9],23%
same,Total Cell Count,[9],137
same,Population Apoptotic (%),[10],50%
same,Population Fragmented Nuclei (%),[10],45%
same,Population Healthy Nuclei (%),[10],32%
same,Population Hoechst High Intensity Objects (%),[10],5%
same,Population Membrane Permeable-Phenotype (%),[10],3%
same,Population Mitochondria Different-Phenotype (%),[10],7%
same,Population Mitotic Cells (%),[10],50%
same,Population Normal (%),[10],94%
same,Population Pyknosed Nuclei (%),[10],22%
same,Population Tubulin-Different-Phenotype (%),[10],57%
same,Total Cell Count,[10],85
same,Population Apoptotic (%),[11],84%
same,Population Fragmented Nuclei (%),[11],20%
same,Population Healthy Nuclei (%),[11],63%
same,Population Hoechst High Intensity Objects (%),[11],7%
same,Population Membrane Permeable-Phenotype (%),[11],0%
same,Population Mitochondria Different-Phenotype (%),[11],11%
same,Population Mitotic Cells (%),[11],16%
same,Population Normal (%),[11],92%
same,Population Pyknosed Nuclei (%),[11],16%
same,Population Tubulin-Different-Phenotype (%),[11],28%
same,Total Cell Count,[11],162
same,Population Apoptotic (%),[12],50%
same,Population Fragmented Nuclei (%),[12],44%
same,Population Healthy Nuclei (%),[12],38%
same,Population Hoechst High Intensity Objects (%),[12],5%
same,Population Membrane Permeable-Phenotype (%),[12],15%
same,Population Mitochondria Different-Phenotype (%),[12],5%
same,Population Mitotic Cells (%),[12],50%
same,Population Normal (%),[12],94%
same,Population Pyknosed Nuclei (%),[12],17%
same,Population Tubulin-Different-Phenotype (%),[12],50%
same,Total Cell Count,[12],110
